Assay results from paper PMC12667952 (bioRxiv, 2025).

Experiments:
hGlyT2^W215F = target: T1, hGlyT2^W215F (Homo sapiens, UniProt Q9Y345, W215F); format: cell-based
T1 sequence (Q9Y345 1-797 W215F): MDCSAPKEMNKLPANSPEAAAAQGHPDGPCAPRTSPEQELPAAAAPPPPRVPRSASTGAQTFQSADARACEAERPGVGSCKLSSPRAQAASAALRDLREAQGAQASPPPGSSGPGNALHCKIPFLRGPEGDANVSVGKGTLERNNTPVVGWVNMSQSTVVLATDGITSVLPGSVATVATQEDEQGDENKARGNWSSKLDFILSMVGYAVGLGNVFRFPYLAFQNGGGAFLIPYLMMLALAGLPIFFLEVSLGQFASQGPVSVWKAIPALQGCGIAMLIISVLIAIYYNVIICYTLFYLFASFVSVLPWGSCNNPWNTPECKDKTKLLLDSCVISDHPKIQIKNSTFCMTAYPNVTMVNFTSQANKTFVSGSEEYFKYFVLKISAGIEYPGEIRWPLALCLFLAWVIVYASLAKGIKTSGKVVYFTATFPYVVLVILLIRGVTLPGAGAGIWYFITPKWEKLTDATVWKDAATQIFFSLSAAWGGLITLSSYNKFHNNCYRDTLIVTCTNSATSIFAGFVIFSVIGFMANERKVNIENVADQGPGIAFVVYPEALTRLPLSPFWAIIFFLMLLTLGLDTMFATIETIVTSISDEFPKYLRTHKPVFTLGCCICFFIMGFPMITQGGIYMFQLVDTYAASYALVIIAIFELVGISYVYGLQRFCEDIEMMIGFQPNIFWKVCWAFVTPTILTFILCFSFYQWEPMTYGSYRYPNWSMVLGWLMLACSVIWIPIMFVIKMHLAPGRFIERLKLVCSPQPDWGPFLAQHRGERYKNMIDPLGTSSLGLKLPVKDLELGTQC

naïve, uninjured mice = assay: Respiratory function by whole-body plethysmography; format: in vivo, mouse
How it was run: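 Whole-body plethysmography on naïve, uninjured mice in two parallel chambers linked to a pressure transducer. Mice briefly removed for injection, then returned. Breathing recorded for 5 min at 30, 60, 90, 120 and 180 min post-injection. Frequency, tidal volume and minute volume averaged and normalised to % baseline. […] Two-way ANOVA with Dunnett's test.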

CN(C)C1(CNC(=O)c2ccc3c(c2)CCN3C(=O)c2ccccc2)CCOCC1 [RPI-GLYT2–82, 1-benzoyl-N-((4-(dimethylamino)tetrahydro-2H-pyran-4-yl)methyl)indoline-5-carboxamide]
IC50 (hGlyT2^W215F): > 10 µM | Respiration frequency, minute volume (MVb), tidal volume (TVb) (naïve, uninjured mice; 50 mg/kg): did not change | Respiratory frequency, MVb and TVb (naïve, uninjured mice; 250 mg/kg, frequency and MVb first hour, TVb first 30 minutes): transient changes
